Sampled rows, rich in hits. Any-hit rate of the full collection: about 5.8%.
IDH1 R132H inh: IDH1 R132H (human) inhibition | O75874 | IDH1 R132H reductase, diaphorase/resazurin fluorescence, 60 min | AID 624101 | inhibition, % at 10 µM | 70,000 tested, 0.18% active; in the data active means inhibition above about 34%
Pf Dd2 inh: blocks growth of Plasmodium falciparum Dd2 parasites; P. falciparum Dd2 growth, SYBR Green, 72 h; active compounds read low; activity change, % at 10 µM; 94,000 tested, 2.3% active; AID 1159554; in the data active means activity change below about -80%
KDM4C inh: KDM4C (human) demethylase inhibition | inhibition, % at 12.5 µM | Q9H3R0 | 96,000 tested, 0.15% active | GST-KDM4C 2-372, H3K9me3 peptide, LANCE TR-FRET;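 active means mean replicate inhibition above about 25%, with at least 55% of replicates also reaching it, limit read from the data, passing the limit was not always enough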
Target sequence (Q9H3R0 2-372 limits assumed): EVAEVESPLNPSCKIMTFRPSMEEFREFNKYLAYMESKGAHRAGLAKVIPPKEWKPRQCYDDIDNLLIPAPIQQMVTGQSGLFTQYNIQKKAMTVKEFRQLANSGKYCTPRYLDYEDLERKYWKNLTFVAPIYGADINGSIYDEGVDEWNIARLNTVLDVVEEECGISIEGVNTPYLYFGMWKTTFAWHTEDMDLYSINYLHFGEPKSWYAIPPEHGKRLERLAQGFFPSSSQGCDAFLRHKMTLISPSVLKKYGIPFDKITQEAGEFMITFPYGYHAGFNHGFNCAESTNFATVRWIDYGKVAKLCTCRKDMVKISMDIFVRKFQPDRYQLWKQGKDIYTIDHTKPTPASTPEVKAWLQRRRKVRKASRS
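Material: N-terminal GST-fused human GASC-1 (KDM4C) fragment, residues 2-372. Input: 10 nM enzyme. Incubation: enzyme reaction 30 min, then detection 60 min, both room temperature. Doses: one test concentration per compound. Read-out basis: inhibition from TR-FRET ratio decrease. Detection: LANCE TR-FRET, excitation 340 nm, emissions 618 and 671 nm.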
T cruzi growth: blocks T. cruzi growth in NIH3T3 culture; inhibition, % at 8.34 µM; T. cruzi beta-gal in NIH3T3, GalScreen luminescence, 90 h; AID 624255; 77,000 tested, 5.9% active;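 active means mean inhibition above about 93%, with at least 55% of replicates each passing it, limit read from the data, passing the limit was not always enough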
Hits are given with their value.

Screening O=C(CSc1n[nH]c(-c2ccccc2)n1)Nc1cccc(C(F)(F)F)c1 returned IDH1 R132H inh inactive.
OC[C@@H]1[C@@H](c2ccccc2)C2(CN(Cc3ccccc3F)C2)N1Cc1ccccc1F was read as Pf Dd2 inh -88 and KDM4C inh inactive.
Screening O=C(N/N=C/c1cccc(B(O)O)c1)c1ccccc1O returned IDH1 R132H inh inactive.
For COc1ccccc1C#Cc1ccc([C@@H]2[C@@H](C#N)N(C(=O)C3CCCC3)[C@@H]2CO)cc1 the results were Pf Dd2 inh inactive and KDM4C inh inactive.
COc1ccc(-c2ccc([C@H]3[C@H](C#N)N(C(=O)NC(C)C)[C@H]3CO)cc2)cc1 was read as Pf Dd2 inh inactive, KDM4C inh inactive and T cruzi growth inactive.
C[C@H]1CN([C@@H](C)CO)C(=O)Cc2cc(NS(=O)(=O)c3ccc(Cl)cc3)ccc2O[C@H]1CN(C)C(=O)Nc1cccc2ccccc12 was read as IDH1 R132H inh inactive, Pf Dd2 inh inactive, KDM4C inh inactive and T cruzi growth inactive.
C[C@@H]1CCCCO[C@H](CN(C)Cc2ccc(Cl)c(Cl)c2)[C@@H](C)CN([C@@H](C)CO)C(=O)c2cc(NC(=O)Nc3ccc4c(c3)OCO4)ccc2O1 was read as Pf Dd2 inh -91, KDM4C inh inactive and T cruzi growth inactive.
C[C@@H]1CN([C@@H](C)CO)C(=O)Cc2cc(NC(=O)Nc3ccccc3)ccc2O[C@H]1CN(C)Cc1ccc(-c2ccccc2)cc1 was read as IDH1 R132H inh inactive, Pf Dd2 inh -88.0, KDM4C inh inactive and T cruzi growth inactive.
For CCCNC(=O)C[C@@H]1CC[C@@H]2[C@@H](COc3ccc(NC(=O)C4CCCC4)cc3C(=O)N2C)O1 the results were Pf Dd2 inh inactive, KDM4C inh inactive and T cruzi growth inactive.
For C[C@H]1CN([C@@H](C)CO)S(=O)(=O)c2ccc(C#Cc3cccc(F)c3)cc2O[C@@H]1CN(C)C the results were IDH1 R132H inh 71, Pf Dd2 inh inactive, KDM4C inh 55 and T cruzi growth inactive.
`Cc1noc(C)c1S(=O)(=O)Nc1ccc2c(c1)C(=O)N([C@@H](C)CO)C[C@@H](C)[C@@H](CN(C)C(=O)Nc1cccc3ccccc13)OCCCC[C@H](C)O2` gave Pf Dd2 inh -87.1, KDM4C inh inactive and T cruzi growth inactive.
O=C(C1CCCC1)N1CC2(C1)[C@@H](c1ccccc1)[C@H](CO)N2Cc1ccc(Cl)cc1 was read as Pf Dd2 inh -85 and KDM4C inh inactive.
Screening C[C@H](CO)N1C[C@H](C)[C@H](CN(C)C(=O)c2ccc(F)cc2)OCc2ccccc2-c2c(n(C)c3ccccc23)C1=O returned IDH1 R132H inh inactive, Pf Dd2 inh -86, KDM4C inh inactive and T cruzi growth inactive.
Screening C[C@H](CO)N1C[C@H](C)[C@H](CN(C)Cc2ccc(C(F)(F)F)cc2)Oc2ccc(NC(=O)Cc3cn(C)c4ccccc34)cc2C1=O returned IDH1 R132H inh inactive, Pf Dd2 inh inactive, KDM4C inh inactive and T cruzi growth inactive.
Screening CCCC#Cc1cnc2c(c1)C(=O)N([C@@H](C)CO)C[C@H](C)[C@@H](CN(C)C(=O)Cc1ccncc1)O2 returned IDH1 R132H inh 51, Pf Dd2 inh inactive, KDM4C inh inactive and T cruzi growth inactive.
For CO[C@@H]1CN(C)C(=O)c2cc(NS(C)(=O)=O)ccc2OC[C@H](C)N(C(=O)CC2CC2)C[C@H]1C the results were IDH1 R132H inh inactive, Pf Dd2 inh inactive, KDM4C inh inactive and T cruzi growth inactive.
Screening COc1ccc(S(=O)(=O)Nc2ccc3c(c2)CC(=O)N([C@H](C)CO)C[C@H](C)[C@@H](CN(C)Cc2ccc(C(=O)Nc4ccccc4N)cc2)O3)cc1 returned IDH1 R132H inh inactive, Pf Dd2 inh -85.4, KDM4C inh inactive and T cruzi growth inactive.
O=C(Nc1ccc2c(c1)[C@@H]1C[C@H](CC(=O)N3CCc4ccccc4C3)O[C@@H](CO)[C@@H]1O2)Nc1ccccc1F was read as IDH1 R132H inh inactive, Pf Dd2 inh inactive and KDM4C inh inactive.
`CNC[C@@H]1Oc2ccc(NS(=O)(=O)c3ccc(F)cc3)cc2CC(=O)N([C@H](C)CO)C[C@H]1C` gave IDH1 R132H inh inactive, Pf Dd2 inh inactive and KDM4C inh inactive.
Screening C[C@H](CO)N1C[C@H](C)[C@@H](CN(C)Cc2cccc(C(=O)Nc3ccccc3N)c2)OCc2ccccc2-c2c(n(C)c3ccccc23)C1=O returned Pf Dd2 inh -91.2 and KDM4C inh inactive.
Screening C[C@@H]1CCCCO[C@@H](CN(C)Cc2ccc3c(c2)OCO3)[C@H](C)CN([C@H](C)CO)C(=O)c2cc(NC(=O)Cc3ccccc3)ccc2O1 returned Pf Dd2 inh inactive, KDM4C inh inactive and T cruzi growth inactive.
`C[C@@H]1CN([C@@H](C)CO)C(=O)c2cc(-c3ccc(C#N)cc3)cnc2O[C@@H]1CN(C)C(=O)Nc1ccccc1` gave IDH1 R132H inh inactive, Pf Dd2 inh inactive, KDM4C inh 33 and T cruzi growth inactive.
C[C@@H]1CN([C@@H](C)CO)S(=O)(=O)c2ccc(-c3cccc(C#N)c3)cc2O[C@H]1CN(C)Cc1cccc(F)c1 was read as IDH1 R132H inh inactive, Pf Dd2 inh -84 and T cruzi growth inactive.
Screening Cc1ccccc1S(=O)(=O)N(C)C[C@H]1OCc2ccccc2-c2ccccc2C(=O)N([C@H](C)CO)C[C@H]1C returned IDH1 R132H inh inactive, Pf Dd2 inh -86, KDM4C inh inactive and T cruzi growth inactive.
Screening Cc1nc(N2[C@H](CO)[C@H](c3ccccc3)[C@H]2CNCC2CCCC2)sc1C returned Pf Dd2 inh -90 and KDM4C inh inactive.
COc1ccc(N(C(C)C(=O)Nc2cc(Cl)ccc2C)S(C)(=O)=O)cc1 (configuration not stated) was read as IDH1 R132H inh inactive.
For Cn1c(Cc2cccc3ccccc23)nnc1SCC(=O)N1CCc2ccccc21 the results were IDH1 R132H inh inactive.
Cc1ccc(S(=O)(=O)N(C)C[C@H]2OCCCC[C@H](C)Oc3ccc(NC(=O)C4CCCCC4)cc3C(=O)N([C@H](C)CO)C[C@H]2C)cc1 was read as IDH1 R132H inh inactive, Pf Dd2 inh -85, KDM4C inh inactive and T cruzi growth inactive.
CO[C@@H]1CN(C)C(=O)c2ccc(NC(=O)Nc3c(C)noc3C)cc2OC[C@H](C)N(C)C[C@@H]1C was read as IDH1 R132H inh inactive, Pf Dd2 inh inactive, KDM4C inh 51.3 and T cruzi growth inactive.
For C[C@@H]1CN([C@H](C)CO)C(=O)c2cc(NC(=O)Cc3cn(C)c4ccccc34)ccc2O[C@@H]1CN(C)Cc1ccccc1 the results were IDH1 R132H inh inactive, Pf Dd2 inh inactive, KDM4C inh inactive and T cruzi growth inactive.
CO[C@H]1CN(C)C(=O)c2ccc(NC(C)=O)cc2OC[C@H](C)N(Cc2ccccc2C(=O)O)C[C@@H]1C was read as Pf Dd2 inh inactive and KDM4C inh inactive.
Screening Cc1ccc(S(=O)(=O)N(C)C[C@@H]2OCc3ccccc3-c3c(n(C)c4ccccc34)C(=O)N([C@H](C)CO)C[C@@H]2C)cc1 returned Pf Dd2 inh -92.
Screening CCc1ccc(NC(=O)CSc2nc3ccccc3[nH]2)cc1 returned IDH1 R132H inh inactive.
O=C(C[C@@H]1CC[C@H]2[C@@H](COC[C@H](O)CN2C(=O)Nc2ccc(Cl)c(Cl)c2)O1)NCc1ccccc1 was read as Pf Dd2 inh inactive, KDM4C inh inactive and T cruzi growth inactive.
O=C(N[C@@H]1CC[C@@H](CCNC(=O)C2CC2)O[C@@H]1CO)c1ccccn1 was read as IDH1 R132H inh inactive and KDM4C inh inactive.
